Data published in ChEMBL document CHEMBL3244034, “Semisynthetic cephalosporins. Synthesis and structure-activity relationships of 7-(1-pyrryl)- and 7-(1-indolyl)acetamidocephalosporin derivatives” (1978).
Values after ≈ are worked out from the molar mass of the structure shown. Active and inactive are the calls of the source. The rule behind the calls is not given here.

Legend:
Escherichia coli [1] = assay: Antibacterial activity against Escherichia coli after 17 hrs by serial two fold dilution method; type: functional
How it was run: (§1)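 Agar dilution MIC: compound serially diluted twofold in Mueller-Hinton agar. Plate surfaces were inoculated with a suitably diluted 18-24-h broth culture and incubated 17 h at 37 °C. MIC was read as the lowest concentration giving complete or virtually complete inhibition of visible growth.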

Staphylococcus aureus [2] = assay: Antibacterial activity against benzylpenicillin-resistant Staphylococcus aureus after 17 hrs by serial two fold dilution method; type: functional
How it was run: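 Agar dilution MIC. Compound was serially diluted twofold in Mueller-Hinton agar. The surface was inoculated with a diluted 18-24-h broth culture […]. Plates were incubated 17 h at 37 °C. MIC was taken as the lowest concentration giving complete or virtually complete inhibition of visible growth.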

[3] = tested on: Staphylococcus epidermidis; assay: Antibacterial activity against Staphylococcus epidermidis after 17 hrs by serial two fold dilution method; type: functional; how it was run: as §1
Salmonella [4] = assay: Antibacterial activity against Salmonella schottmuelleri after 17 hrs by serial two fold dilution method; type: functional; how it was run: as §1
Staphylococcus aureus [5] = assay: Antibacterial activity against Staphylococcus aureus after 17 hrs by serial two fold dilution method; type: functional; how it was run: as §1
Enterococcus faecalis = assay: Antibacterial activity against Staphylococcus faecalis after 17 hrs by serial two fold dilution method; type: functional; how it was run: as §1
Enterobacter cloacae = assay: Antibacterial activity against Enterobacter cloacae after 17 hrs by serial two fold dilution method; type: functional
Klebsiella aerogenes = assay: Antibacterial activity against Enterobacter aerogenes after 17 hrs by serial two fold dilution method; type: functional
Streptococcus pyogenes [6] = assay: Antibacterial activity against Streptococcus pyogenes after 17 hrs by serial two fold dilution method; type: functional; how it was run: as §1
Proteus mirabilis [7] = assay: Antibacterial activity against Proteus mirabilis after 17 hrs by serial two fold dilution method; type: functional; how it was run: as §1
Providencia stuartii = assay: Antibacterial activity against Providencia stuartii after 17 hrs by serial two fold dilution method; type: functional; how it was run: as §1
Proteus vulgaris = assay: Antibacterial activity against Proteus vulgaris after 17 hrs by serial two fold dilution method; type: functional; how it was run: as §1
Streptococcus pneumoniae = assay: Antibacterial activity against Streptococcus pneumoniae after 17 hrs by serial two fold dilution method; type: functional; how it was run: as §1
Klebsiella pneumoniae [8] = assay: Antibacterial activity against Klebsiella pneumoniae after 17 hrs by serial two fold dilution method; type: functional; how it was run: as §1
Pseudomonas aeruginosa = assay: Antibacterial activity against Pseudomonas aeruginosa after 17 hrs by serial two fold dilution method; type: functional; how it was run: as §1
Haemophilus influenzae = assay: Antibacterial activity against Haemophilus influenzae after 17 hrs by serial two fold dilution method; type: functional, organism-based
Staphylococcus aureus [9] = assay: Antibacterial activity against benzylpenicillin-resistant Staphylococcus aureus infected in sc dosed CD1 mouse assessed as host survival administered 1 and 4 hrs after infection measured on day 4; type: functional
How it was run: (§2)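 Male albino CD-1 mice, 20 (± 1) g, infected intraperitoneally with a bacterial suspension giving uniformly lethal infection. Groups of ten mice were treated subcutaneously with antibiotic at 1 and 4 h post-infection. Survival over 4 days was recorded.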

Fusobacterium varium = assay: Antibacterial activity against Fusobacterium varium after 17 hrs by serial two fold dilution method; type: functional, organism-based
Escherichia coli [10] = assay: Antibacterial activity against Escherichia coli infected in sc dosed CD1 mouse assessed as host survival administered 1 and 4 hrs after infection measured on day 4; type: functional; how it was run: as §2
Proteus mirabilis [11] = assay: Antibacterial activity against Proteus mirabilis infected in sc dosed CD1 mouse assessed as host survival administered 1 and 4 hrs after infection measured on day 4; type: functional; how it was run: as §2
Neisseria gonorrhoeae = assay: Antibacterial activity against Neisseria gonorrhoeae after 17 hrs by serial two fold dilution method; type: functional, organism-based
Bacteroides fragilis = assay: Antibacterial activity against Bacteroides fragilis after 17 hrs by serial two fold dilution method; type: functional, organism-based
Klebsiella pneumoniae [12] = assay: Antibacterial activity against Klebsiella pneumoniae infected in sc dosed CD1 mouse assessed as host survival administered 1 and 4 hrs after infection measured on day 4; type: functional; how it was run: as §2
Salmonella [13] = assay: Antibacterial activity against Salmonella schottmuelleri infected in sc dosed CD1 mouse assessed as host survival administered 1 and 4 hrs after infection measured on day 4; type: functional; how it was run: as §2
Streptococcus pyogenes [14] = assay: Antibacterial activity against Streptococcus pyogenes infected in po dosed CD1 mouse assessed as host survival administered 1 and 4 hrs after infection measured on day 4; type: functional

`CC(=O)OCC1=C(C(=O)O)N2C(=O)[C@@H](NC(=O)Cc3cccs3)[C@H]2SC1` [CEPHALOTHIN] gave an MIC (Escherichia coli [1]) of 6.2 µg/mL (≈ 15.6 µM), an MIC (Staphylococcus aureus [2]) of 0.4 µg/mL (≈ 1.01 µM) and an MIC [3] of 0.4 µg/mL (≈ 1.01 µM). It also gave an MIC (Salmonella [4]) of 0.8 µg/mL (≈ 2.02 µM), an MIC (Staphylococcus aureus [5]) of 0.1 µg/mL (≈ 0.252 µM) and an MIC (Enterococcus faecalis) of 100 µg/mL (≈ 252 µM). The MIC (Enterobacter cloacae) was > 100 µg/mL, the MIC (Klebsiella aerogenes) was > 50 µg/mL and the MIC (Streptococcus pyogenes [6]) was 0.1 µg/mL (≈ 0.252 µM). For the same compound, the MIC (Proteus mirabilis [7]) was 6.2 µg/mL (≈ 15.6 µM), the MIC (Providencia stuartii) was 100 µg/mL (≈ 252 µM) and the MIC (Proteus vulgaris) was > 100 µg/mL. The MIC (Streptococcus pneumoniae) was 0.1 µg/mL (≈ 0.252 µM), the MIC (Klebsiella pneumoniae [8]) was 3.1 µg/mL (≈ 7.82 µM) and the MIC (Pseudomonas aeruginosa) was > 100 µg/mL.

With `CCOC(=O)C(C(=O)N[C@@H]1C(=O)N2C(C(=O)O)=C(COC(C)=O)CS[C@H]12)n1cccc1` (some centres undefined) the MIC (Escherichia coli [1]) was 25 µg/mL (≈ 55.4 µM), the MIC (Staphylococcus aureus [2]) was 6.2 µg/mL (≈ 13.7 µM) and the MIC [3] was 3.1 µg/mL (≈ 6.87 µM). The MIC (Salmonella [4]) was 25 µg/mL (≈ 55.4 µM), the MIC (Staphylococcus aureus [5]) was 1.6 µg/mL (≈ 3.54 µM) and the MIC (Enterococcus faecalis) was > 100 µg/mL. It also gave an MIC (Enterobacter cloacae) of 25 µg/mL (≈ 55.4 µM), an MIC (Klebsiella aerogenes) of 25 µg/mL (≈ 55.4 µM) and an MIC (Streptococcus pyogenes [6]) of 0.4 µg/mL (≈ 0.886 µM). For the same compound, the MIC (Proteus mirabilis [7]) was 50 µg/mL (≈ 111 µM), the MIC (Providencia stuartii) was 12.5 µg/mL (≈ 27.7 µM) and the MIC (Proteus vulgaris) was > 100 µg/mL. The MIC (Streptococcus pneumoniae) was 0.4 µg/mL (≈ 0.886 µM), the MIC (Klebsiella pneumoniae [8]) was 25 µg/mL (≈ 55.4 µM) and the MIC (Pseudomonas aeruginosa) was > 100 µg/mL.

`CC1=C(C(=O)O)N2C(=O)[C@@H](NC(=O)Cn3ccc4ccccc43)[C@H]2SC1` was tested, and the MIC (Escherichia coli [1]) was > 100 µg/mL, the MIC (Staphylococcus aureus [2]) was 3.1 µg/mL (≈ 8.35 µM) and the MIC [3] was 6.2 µg/mL (≈ 16.7 µM). For the same compound, the MIC (Salmonella [4]) was > 100 µg/mL, the MIC (Staphylococcus aureus [5]) was 1.6 µg/mL (≈ 4.31 µM) and the MIC (Enterococcus faecalis) was > 100 µg/mL. The MIC (Enterobacter cloacae) was > 100 µg/mL, the MIC (Klebsiella aerogenes) was > 100 µg/mL and the MIC (Streptococcus pyogenes [6]) was 0.8 µg/mL (≈ 2.15 µM). For the same compound, the MIC (Proteus mirabilis [7]) was > 100 µg/mL, the MIC (Providencia stuartii) was > 100 µg/mL and the MIC (Proteus vulgaris) was > 100 µg/mL. The MIC (Streptococcus pneumoniae) was 1.6 µg/mL (≈ 4.31 µM), the MIC (Klebsiella pneumoniae [8]) was > 100 µg/mL and the MIC (Pseudomonas aeruginosa) was > 100 µg/mL.

For `Cc1nnc(SCC2=C(C(=O)O)N3C(=O)[C@@H](NC(=O)Cn4cnnn4)[C@H]3SC2)s1` [CEFAZOLIN], the Activity (Haemophilus influenzae) was “inactive”, the ED50 (Staphylococcus aureus [9]) was 22 mg/kg and the MIC (Escherichia coli [1]) was 0.8 µg/mL (≈ 1.76 µM). The MIC (Staphylococcus aureus [2]) was 0.4 µg/mL (≈ 0.88 µM), the MIC [3] was 0.8 µg/mL (≈ 1.76 µM) and the MIC (Salmonella [4]) was 1.6 µg/mL (≈ 3.52 µM). The MIC (Staphylococcus aureus [5]) was 0.2 µg/mL (≈ 0.44 µM), the MIC (Enterococcus faecalis) was > 100 µg/mL and the MIC (Klebsiella aerogenes) was > 50 µg/mL. For the same compound, the MIC (Streptococcus pyogenes [6]) was 0.1 µg/mL (≈ 0.22 µM), the MIC (Proteus mirabilis [7]) was 6.2 µg/mL (≈ 13.6 µM) and the Activity (Fusobacterium varium) was “inactive”. For the same compound, the ED50 (Escherichia coli [10]) was 0.6 mg/kg, the ED50 (Proteus mirabilis [11]) was 79 mg/kg and the MIC (Providencia stuartii) was > 50 µg/mL. The MIC (Proteus vulgaris) was > 100 µg/mL, the MIC (Streptococcus pneumoniae) was 0.1 µg/mL (≈ 0.22 µM) and the Activity (Neisseria gonorrhoeae) was “inactive”. For the same compound, the MIC (Klebsiella pneumoniae [8]) was 1.6 µg/mL (≈ 3.52 µM), the MIC (Pseudomonas aeruginosa) was > 100 µg/mL and the Activity (Bacteroides fragilis) was “inactive”. It also gave an ED50 (Klebsiella pneumoniae [12]) of 42 mg/kg, an ED50 (Salmonella [13]) of 2.2 mg/kg and an ED50 (Streptococcus pyogenes [14]) of 1.8 mg/kg.

For `Cc1nnc(SCC2=C(C(=O)O)N3C(=O)[C@@H](NC(=O)Cn4cccc4)[C@H]3SC2)s1`, the MIC (Escherichia coli [1]) was 12.5 µg/mL (≈ 27.7 µM), the MIC (Staphylococcus aureus [2]) was 0.8 µg/mL (≈ 1.77 µM) and the MIC [3] was 0.8 µg/mL (≈ 1.77 µM). For the same compound, the MIC (Salmonella [4]) was 6.2 µg/mL (≈ 13.7 µM), the MIC (Staphylococcus aureus [5]) was 0.2 µg/mL (≈ 0.443 µM) and the MIC (Enterococcus faecalis) was > 100 µg/mL. The MIC (Enterobacter cloacae) was 100 µg/mL (≈ 221 µM), the MIC (Klebsiella aerogenes) was 100 µg/mL (≈ 221 µM) and the MIC (Streptococcus pyogenes [6]) was 0.1 µg/mL (≈ 0.221 µM). For the same compound, the MIC (Proteus mirabilis [7]) was 25 µg/mL (≈ 55.4 µM), the MIC (Providencia stuartii) was 25 µg/mL (≈ 55.4 µM) and the MIC (Proteus vulgaris) was > 100 µg/mL. For the same compound, the MIC (Streptococcus pneumoniae) was 0.1 µg/mL (≈ 0.221 µM), the MIC (Klebsiella pneumoniae [8]) was 6.2 µg/mL (≈ 13.7 µM) and the MIC (Pseudomonas aeruginosa) was > 100 µg/mL.

For `Cc1nnc(SCC2=C(C(=O)O)N3C(=O)[C@@H](NC(=O)Cn4cccc4C=O)[C@H]3SC2)s1`, the MIC (Escherichia coli [1]) was 50 µg/mL (≈ 104 µM), the MIC (Staphylococcus aureus [2]) was 0.8 µg/mL (≈ 1.67 µM) and the MIC [3] was 1.6 µg/mL (≈ 3.34 µM). The MIC (Salmonella [4]) was 12.5 µg/mL (≈ 26.1 µM), the MIC (Staphylococcus aureus [5]) was 0.4 µg/mL (≈ 0.834 µM) and the MIC (Enterococcus faecalis) was > 100 µg/mL. The MIC (Enterobacter cloacae) was > 100 µg/mL, the MIC (Klebsiella aerogenes) was > 100 µg/mL and the MIC (Streptococcus pyogenes [6]) was 0.2 µg/mL (≈ 0.417 µM). For the same compound, the MIC (Proteus mirabilis [7]) was 100 µg/mL (≈ 209 µM), the MIC (Providencia stuartii) was > 100 µg/mL and the MIC (Proteus vulgaris) was > 100 µg/mL. For the same compound, the MIC (Streptococcus pneumoniae) was 0.2 µg/mL (≈ 0.417 µM), the MIC (Klebsiella pneumoniae [8]) was 50 µg/mL (≈ 104 µM) and the MIC (Pseudomonas aeruginosa) was > 100 µg/mL.
